Assay type in all cases: functional
The subject of one assay is HEp-2. The experiment in a line: Cytotoxicity against human Hep2 cells after 72 hrs. The following applies: HEp-2, 72 h, read-out: ED50 (the source's name). Put shortly: (§1)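 Cells grown in RPMI 1640 with 10% fetal bovine serum at 37 °C, 5% CO2, humidified. Log-phase cells treated in triplicate with test samples at 0.16–20 μg/mL for 72 h. Growth read by the NCI sulforhodamine method. ED50 is the dose inhibiting 50% of control growth, estimated from a semilog plot of concentration against percentage of viable cells.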

Assay [1] relates to Staphylococcus aureus. The assay is described as follows: Antimicrobial activity against epidemic methicillin-resistant Staphylococcus aureus 15 containing mecA gene. Put shortly:
(§2)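 Broth microdilution MIC per NCCLS guidelines, at least in duplicate, in cation-adjusted Mueller-Hinton broth (20 mg/L Ca2+, 10 mg/L Mg2+). Strains grown on nutrient agar first. Inoculum 5×10^5 cfu prepared in 0.9% saline against a McFarland standard. Compounds dissolved in DMSO, 2-fold serial dilutions, final 1–512 µg/mL (DMSO ≤3.125% v/v). MIC taken as lowest concentration with no visible growth.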

Assay [2] concerns Staphylococcus aureus. The assay is described as follows: Antimicrobial activity against Staphylococcus aureus ATCC 25923. Put shortly:
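Broth microdilution MIC per NCCLS guidelines, at least in duplicate. Inoculum 5×10^5 cfu prepared in 0.9% saline against a McFarland standard. Cation-adjusted Mueller-Hinton broth with 20 mg/L Ca2+ and 10 mg/L Mg2+. Compounds dissolved in DMSO, then 2-fold serial dilutions, final 1–512 μg/mL; DMSO at most 3.125% v/v. MIC is the lowest concentration giving no visible growth.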

The subject of assay [3] is Staphylococcus aureus. The assay is described as follows: Antimicrobial activity against multidrug-resistant Staphylococcus aureus over expressing NorA MDR efflux pump. Put shortly: as §2
For assay [4], the system named is Staphylococcus aureus. The experiment in a line: Antimicrobial activity against methicillin-resistant Staphylococcus aureus XU212. Put shortly: as §2
In another assay the test system is HeLa. The experiment in a line: Cytotoxicity against human HeLa cells after 72 hrs. The following applies: read-out: ED50 (the source's name). Put shortly:
as §1

A further assay has as its system KB. The assay is described as follows: Cytotoxicity against human KB cells after 72 hrs. The following applies: read-out: ED50 (the source's name). Put shortly:
as §1

Each structure is given as a SMILES string. Converted amounts (≈) assume the structure as drawn.

Data on 15 compounds can be found in ChEMBL document CHEMBL1157407, “Inhibitors of bacterial multidrug efflux pumps from the resin glycosides of Ipomoea murucoides” (2008).

Take `CCCCC[C@H]1CCCCCCCCCC(=O)O[C@H]2[C@H](O[C@H]3[C@H](O1)O[C@H](C)[C@H](O)[C@@H]3O)O[C@@H](C)[C@H](O[C@@H]1O[C@@H](C)[C@H](O[C@@H]3O[C@@H](C)[C@H](OC(=O)[C@@H](C)CC)[C@@H](O)[C@H]3O)[C@@H](O[C@@H]3O[C@@H](C)[C@H](O)[C@@H](O)[C@H]3O)[C@H]1OC(=O)[C@@H](C)CC)[C@H]2O` [MURUCOIDIN III]: the values for the EC50 in the assay with HEp-2, in the assay on HeLa and in the assay with KB were 10.7 µg/mL (≈ 9.28 µM), above 20 µg/mL and 15.4 µg/mL (≈ 13.4 µM), respectively. Also, the MIC with Staphylococcus aureus [1], in the assay with Staphylococcus aureus [2], in the assay with Staphylococcus aureus [3] and against Staphylococcus aureus [4] was above 512 µg/mL throughout.
As for `CCCCC[C@H]1CCCCCCCCCC(=O)O[C@H]2[C@H](O[C@H]3[C@H](O1)O[C@H](C)[C@H](O)[C@@H]3O)O[C@@H](C)[C@H](O[C@@H]1O[C@@H](C)[C@H](O[C@@H]3O[C@@H](C)[C@H](OC(=O)C(C)C)[C@@H](O)[C@H]3O)[C@@H](O[C@@H]3O[C@@H](C)[C@H](O)[C@@H](O)[C@H]3O)[C@H]1OC(=O)[C@@H](C)CC)[C@H]2O` [MURUCOIDIN II], the EC50 with HEp-2 was above 20 µg/mL; with HeLa it was 16 µg/mL (≈ 14 µM); with KB it was above 20 µg/mL. The MIC in the assay with Staphylococcus aureus [1], with Staphylococcus aureus [2], against Staphylococcus aureus [3] and against Staphylococcus aureus [4] was above 512 µg/mL in each case.
As to `CCCCC[C@H]1CCCCCCCCCC(=O)O[C@H]2[C@H](O[C@H]3[C@H](O1)O[C@H](C)[C@H](O)[C@@H]3O)O[C@@H](C)[C@H](O[C@@H]1O[C@@H](C)[C@H](O[C@@H]3O[C@@H](C)[C@H](OC(=O)[C@@H](C)CC)[C@@H](O)[C@H]3O)[C@@H](O[C@@H]3O[C@H](CO)[C@@H](O)[C@H](O)[C@H]3O)[C@H]1OC(=O)[C@@H](C)CC)[C@H]2O` [MURUCOIDIN IV], the EC50 in the assay on HEp-2 was 4 µg/mL (≈ 3.42 µM); in the assay on HeLa, above 20 µg/mL; in the assay with KB, 15 µg/mL (≈ 12.8 µM). In addition, the MIC against Staphylococcus aureus [1], in the assay on Staphylococcus aureus [2], in the assay on Staphylococcus aureus [3] and in the assay on Staphylococcus aureus [4] was above 512 µg/mL in each case.
As for `CCCCC[C@H]1CCCCCCCCCC(=O)O[C@H]2[C@@H](O)[C@H](O[C@H]3[C@H](O1)O[C@H](C)[C@H](O)[C@@H]3O)O[C@@H](C)[C@@H]2O[C@@H]1O[C@@H](C)[C@H](O[C@@H]2O[C@@H](C)[C@H](OC(=O)C(C)C)[C@@H](O)[C@H]2O)[C@@H](O[C@@H]2O[C@@H](C)[C@H](O)[C@@H](O)[C@H]2O)[C@H]1OC(=O)[C@@H](C)CC` [MURUCOIDIN IX], the EC50 was 10.2 µg/mL (≈ 8.95 µM) in the assay on HEp-2, 12.4 µg/mL (≈ 10.9 µM) in the assay on HeLa and above 20 µg/mL in the assay with KB. The MIC in the assay with Staphylococcus aureus [1], against Staphylococcus aureus [2], against Staphylococcus aureus [3] and in the assay on Staphylococcus aureus [4] was above 512 µg/mL throughout.
As for `CCCCC[C@H]1CCCCCCCCCC(=O)O[C@H]2[C@H](O[C@H]3[C@H](O1)O[C@H](C)[C@H](O)[C@@H]3O)O[C@@H](C)[C@H](O[C@@H]1O[C@@H](C)[C@H](O[C@@H]3O[C@@H](C)[C@H](O)[C@@H](O)[C@H]3O)[C@@H](O[C@@H]3O[C@@H](C)[C@H](O)[C@@H](O)[C@H]3O)[C@H]1OC(=O)[C@@H](C)CC)[C@H]2O` [MURUCOIDIN I], the EC50 in the assay with HEp-2, in the assay on HeLa and in the assay on KB was above 20 µg/mL in each case. In addition, the MIC is 256 µg/mL (≈ 239 µM) against Staphylococcus aureus [1], above 512 µg/mL against Staphylococcus aureus [2], 32 µg/mL (≈ 29.9 µM) against Staphylococcus aureus [3] and 512 µg/mL (≈ 479 µM) against Staphylococcus aureus [4].
On to `CCCCC[C@H]1CCCCCCCCCC(=O)O[C@H]2[C@H](O[C@H]3[C@H](O1)O[C@H](CO)[C@@H](O)[C@@H]3O)O[C@@H](C)[C@H](O[C@@H]1O[C@@H](C)[C@H](O[C@@H]3O[C@@H](C)[C@H](OC(=O)[C@@H](C)CC)[C@@H](O)[C@H]3O)[C@@H](O[C@@H]3O[C@@H](C)[C@H](O)[C@@H](O)[C@H]3O)[C@H]1OC(=O)[C@@H](C)CC)[C@H]2O` [MURUCOIDIN VIII], for which the EC50 with HEp-2 amounted to 14.2 µg/mL (≈ 12.1 µM); with HeLa, 16.4 µg/mL (≈ 14 µM); in the assay on KB, 17.9 µg/mL (≈ 15.3 µM). Also, the minimal inhibitory concentration (MIC) against Staphylococcus aureus [1], in the assay on Staphylococcus aureus [2], with Staphylococcus aureus [3] and with Staphylococcus aureus [4] was above 512 µg/mL in each case.
Turning to `CCCCC[C@H]1CCCCCCCCCC(=O)O[C@H]2[C@H](O[C@H]3[C@H](O1)O[C@H](CO)[C@@H](O)[C@@H]3O)O[C@@H](C)[C@H](O[C@@H]1O[C@@H](C)[C@H](O[C@@H]3O[C@@H](C)[C@H](OC(=O)C(C)C)[C@@H](O)[C@H]3O)[C@@H](O[C@@H]3O[C@@H](C)[C@H](O)[C@@H](O)[C@H]3O)[C@H]1OC(=O)[C@@H](C)CC)[C@H]2O` [MURUCOIDIN VII], the EC50 in the assay on HEp-2, with HeLa and in the assay with KB was above 20 µg/mL each time. In addition, the MIC was 256 µg/mL (≈ 222 µM) against Staphylococcus aureus [1], above 512 µg/mL against Staphylococcus aureus [2], 32 µg/mL (≈ 27.7 µM) in the assay with Staphylococcus aureus [3] and 512 µg/mL (≈ 443 µM) against Staphylococcus aureus [4].
As for `CCCCCCCCCCCC(=O)O[C@H]1[C@H](O[C@@H]2[C@H]3OC(=O)CCCCCCCCC[C@H](CCCCC)O[C@@H]4O[C@H](CO)[C@@H](O)[C@H](O)[C@H]4O[C@H](O[C@H]2C)[C@@H]3O)O[C@@H](C)[C@H](O[C@@H]2O[C@@H](C)[C@H](OC(=O)[C@@H](C)CC)[C@@H](O)[C@H]2O)[C@H]1O[C@@H]1O[C@@H](C)[C@H](O)[C@@H](O)[C@H]1O` [MURUCOIDIN VI], the EC50 with HEp-2, in the assay with HeLa and in the assay with KB was above 20 µg/mL each time. Further, the MIC with Staphylococcus aureus [1] is 256 µg/mL (≈ 202 µM); against Staphylococcus aureus [2], above 512 µg/mL; against Staphylococcus aureus [3], 32 µg/mL (≈ 25.2 µM); against Staphylococcus aureus [4], 512 µg/mL (≈ 404 µM).
As to `CCCCC[C@H]1CCCCCCCCCC(=O)O[C@H]2[C@@H](O)[C@H](O[C@H]3[C@H](O1)O[C@H](C)[C@H](O)[C@@H]3O)O[C@@H](C)[C@@H]2O[C@@H]1O[C@@H](C)[C@H](O[C@@H]2O[C@@H](C)[C@H](OC(=O)[C@@H](C)CC)[C@@H](O)[C@H]2O)[C@@H](O[C@@H]2O[C@H](CO)[C@@H](O)[C@H](O)[C@H]2O)[C@H]1OC(=O)[C@@H](C)CC` [MURUCOIDIN V], the values for the EC50 in the assay with HEp-2, in the assay on HeLa and in the assay with KB were above 20 µg/mL, 13.2 µg/mL (≈ 11.3 µM) and above 20 µg/mL, respectively. In addition, the MIC in the assay with Staphylococcus aureus [1] was 128 µg/mL (≈ 109 µM); in the assay with Staphylococcus aureus [2] it was above 512 µg/mL; in the assay on Staphylococcus aureus [3], 64 µg/mL (≈ 54.7 µM); in the assay on Staphylococcus aureus [4], 256 µg/mL (≈ 219 µM).
Consider `CCCCCCCCCCCC(=O)O[C@H]1[C@H](O[C@@H]2[C@H]3OC(=O)CCCCCCCCC[C@H](CCCCC)O[C@@H]4O[C@H](C)[C@H](O)[C@H](O)[C@H]4O[C@H](O[C@H]2C)[C@@H]3O)O[C@@H](C)[C@H](O[C@@H]2O[C@@H](C)[C@H](OC(=O)[C@@H](C)CC)[C@@H](O)[C@H]2O)[C@H]1O[C@@H]1O[C@H](CO)[C@@H](O)[C@H](O)[C@H]1O` [MURUCOIDIN XI], for which the EC50 is above 20 µg/mL in the assay on HEp-2, above 20 µg/mL with HeLa and 12.1 µg/mL (≈ 9.55 µM) in the assay with KB. The MIC with Staphylococcus aureus [1], against Staphylococcus aureus [2], against Staphylococcus aureus [3] and in the assay on Staphylococcus aureus [4] was above 512 µg/mL throughout.
As for `CCCCC[C@H]1CCCCCCCCCC(=O)O[C@H]2[C@@H](O)[C@H](O[C@H]3[C@H](O1)O[C@H](C)[C@H](O)[C@@H]3O)O[C@@H](C)[C@@H]2O[C@@H]1O[C@@H](C)[C@H](O[C@@H]2O[C@@H](C)[C@H](OC(=O)[C@@H](C)CC)[C@@H](O)[C@H]2O)[C@@H](O[C@@H]2O[C@@H](C)[C@H](O)[C@@H](O)[C@H]2O)[C@H]1OC(=O)CCCCCC[C@H](O)CCCC` [MURUCOIDIN X], the results for the EC50 in the assay on HEp-2, with HeLa and in the assay on KB were above 20 µg/mL, above 20 µg/mL and 15.7 µg/mL (≈ 12.4 µM), respectively. Also, the MIC in the assay on Staphylococcus aureus [1], against Staphylococcus aureus [2], against Staphylococcus aureus [3] and with Staphylococcus aureus [4] was above 512 µg/mL in each case.
For the compound `CCn1cc(C(=O)O)c(=O)c2cc(F)c(N3CCNCC3)cc21` [NORFLOXACIN], the EC50 with HEp-2 is above 20 µg/mL. The MIC against Staphylococcus aureus [1] was 256 µg/mL (≈ 802 µM); with Staphylococcus aureus [2] it was above 512 µg/mL; in the assay with Staphylococcus aureus [3], 32 µg/mL (≈ 100 µM); in the assay on Staphylococcus aureus [4], 512 µg/mL (≈ 1600 µM).
Regarding `COC(=O)[C@H]1[C@H]2C[C@@H]3c4[nH]c5cc(OC)ccc5c4CCN3C[C@H]2C[C@@H](OC(=O)c2cc(OC)c(OC)c(OC)c2)[C@@H]1OC` [RESERPINE], the EC50 in the assay with HEp-2 is above 20 µg/mL.
For `CN(C)[C@@H]1C(O)=C(C(N)=O)C(=O)[C@@]2(O)C(O)=C3C(=O)c4c(O)cccc4[C@@](C)(O)[C@H]3C[C@@H]12` [TETRACYCLINE], the MIC is 256 µg/mL (≈ 576 µM) in the assay with Staphylococcus aureus [1], above 512 µg/mL in the assay with Staphylococcus aureus [2], 32 µg/mL (≈ 72 µM) with Staphylococcus aureus [3] and 512 µg/mL (≈ 1150 µM) against Staphylococcus aureus [4].
For `CC[C@]1(O)C[C@@H]2CN(CCc3c([nH]c4ccccc34)[C@@](C(=O)OC)(c3cc4c(cc3OC)N(C)[C@H]3[C@@](O)(C(=O)OC)[C@H](OC(C)=O)[C@]5(CC)C=CCN6CC[C@]43[C@@H]65)C2)C1` [VINBLASTINE], the EC50 in the assay with HEp-2, with HeLa and in the assay on KB was above 20 µg/mL each time.
